Experimental data: ChEMBL document CHEMBL1154983, “Arylpiperazine-containing pyrrole 3-carboxamide derivatives targeting serotonin 5-HT(2A), 5-HT(2C), and the serotonin transporter as a potential antidepressant” (Bioorg Med Chem Lett, 2010)
Each block holds one molecule with its values, some of them ahead of it. Active and inactive are the calls of the source. No cut-off for these calls is given here.

What was measured:
D(3) dopamine receptor = D(3) dopamine receptor (Homo sapiens, UniProt P35462); experiment: Inhibition of dopamine D3 receptor
D(3) dopamine receptor, sequence (P35462 whole entry): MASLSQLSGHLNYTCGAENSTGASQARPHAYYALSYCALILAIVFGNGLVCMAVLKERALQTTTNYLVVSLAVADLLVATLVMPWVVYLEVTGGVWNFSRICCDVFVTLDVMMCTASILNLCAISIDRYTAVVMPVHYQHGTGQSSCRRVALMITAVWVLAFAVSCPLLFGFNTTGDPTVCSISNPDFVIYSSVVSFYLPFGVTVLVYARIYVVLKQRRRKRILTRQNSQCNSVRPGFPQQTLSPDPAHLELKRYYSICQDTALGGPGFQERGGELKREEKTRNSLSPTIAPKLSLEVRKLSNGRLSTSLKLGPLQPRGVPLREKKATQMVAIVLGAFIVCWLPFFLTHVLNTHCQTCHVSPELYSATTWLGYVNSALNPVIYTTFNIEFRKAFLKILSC

D(2) dopamine receptor = D(2) dopamine receptor (Homo sapiens, UniProt P14416); experiment: Inhibition of dopamine D2 receptor
D(2) dopamine receptor, sequence (P14416 whole entry): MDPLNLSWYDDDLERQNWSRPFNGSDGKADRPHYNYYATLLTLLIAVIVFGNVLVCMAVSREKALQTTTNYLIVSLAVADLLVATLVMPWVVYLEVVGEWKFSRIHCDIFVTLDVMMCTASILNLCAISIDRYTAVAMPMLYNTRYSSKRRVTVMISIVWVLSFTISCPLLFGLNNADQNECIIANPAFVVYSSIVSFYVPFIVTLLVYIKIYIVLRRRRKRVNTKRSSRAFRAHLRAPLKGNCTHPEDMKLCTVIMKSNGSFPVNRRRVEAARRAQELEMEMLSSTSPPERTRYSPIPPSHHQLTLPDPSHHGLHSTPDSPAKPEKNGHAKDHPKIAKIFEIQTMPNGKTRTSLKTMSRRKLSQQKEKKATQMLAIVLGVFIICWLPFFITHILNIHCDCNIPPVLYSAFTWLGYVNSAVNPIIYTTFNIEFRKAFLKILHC

[1] = target: 5-hydroxytryptamine receptor 6 (Homo sapiens, UniProt P50406); experiment: Inhibition of 5HT6 receptor
5-hydroxytryptamine receptor 6, sequence (P50406 whole entry): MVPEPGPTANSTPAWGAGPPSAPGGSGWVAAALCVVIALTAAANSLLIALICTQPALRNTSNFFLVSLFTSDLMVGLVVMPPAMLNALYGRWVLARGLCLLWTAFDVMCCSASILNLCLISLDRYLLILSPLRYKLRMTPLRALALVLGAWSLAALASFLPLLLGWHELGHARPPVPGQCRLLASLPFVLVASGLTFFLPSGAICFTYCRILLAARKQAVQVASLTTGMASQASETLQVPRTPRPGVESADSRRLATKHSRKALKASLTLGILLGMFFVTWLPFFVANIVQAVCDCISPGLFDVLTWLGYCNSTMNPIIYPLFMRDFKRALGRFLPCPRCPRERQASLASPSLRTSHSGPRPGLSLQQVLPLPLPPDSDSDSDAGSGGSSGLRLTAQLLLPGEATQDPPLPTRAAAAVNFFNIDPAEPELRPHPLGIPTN

Mus musculus [2] = experiment: Antidepressant activity in mouse assessed as decrease in duration of immobility at 10 mg/kg, po during final 5 mins of the 6 mins session by forced swimming test; format: functional; design: scale not given: the % may be the effect or the level left
How it was run: (§1)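 Mice swam 10 min in a 25-cm glass cylinder (10 cm diameter) holding 15 cm of water at 23 1 °C. Twenty-four hours later, drug was given po 60 min before retesting. Immobility (floating upright with only small movements keeping head above water) was totalled over the last 5 min of the 6-min test.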

Mus musculus [3] = experiment: Antidepressant activity in mouse assessed as decrease in duration of immobility at 25 mg/kg, po during final 5 mins of the 6 mins session by forced swimming test; format: functional; design: scale not given: the % may be the effect or the level left; how it was run: as §1
D(4) dopamine receptor = target: T1, D(4) dopamine receptor (Homo sapiens, UniProt P21917); experiment: Inhibition of dopamine D4 receptor
T1 sequence (P21917 whole entry): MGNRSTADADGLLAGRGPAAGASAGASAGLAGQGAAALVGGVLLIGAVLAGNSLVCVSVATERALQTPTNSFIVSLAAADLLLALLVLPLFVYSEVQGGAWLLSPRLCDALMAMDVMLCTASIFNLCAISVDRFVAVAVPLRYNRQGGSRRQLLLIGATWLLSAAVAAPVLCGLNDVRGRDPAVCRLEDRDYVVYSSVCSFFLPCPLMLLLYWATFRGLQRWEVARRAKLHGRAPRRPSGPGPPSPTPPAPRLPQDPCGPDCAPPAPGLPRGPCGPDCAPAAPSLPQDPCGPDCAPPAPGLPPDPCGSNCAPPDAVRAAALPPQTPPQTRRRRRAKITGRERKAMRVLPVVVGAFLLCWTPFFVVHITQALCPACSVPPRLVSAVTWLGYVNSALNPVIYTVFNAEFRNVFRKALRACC

[4] = target: 5-hydroxytryptamine receptor 7 (Homo sapiens, UniProt P34969); experiment: Inhibition of 5HT7 receptor
5-hydroxytryptamine receptor 7, sequence (P34969 whole entry): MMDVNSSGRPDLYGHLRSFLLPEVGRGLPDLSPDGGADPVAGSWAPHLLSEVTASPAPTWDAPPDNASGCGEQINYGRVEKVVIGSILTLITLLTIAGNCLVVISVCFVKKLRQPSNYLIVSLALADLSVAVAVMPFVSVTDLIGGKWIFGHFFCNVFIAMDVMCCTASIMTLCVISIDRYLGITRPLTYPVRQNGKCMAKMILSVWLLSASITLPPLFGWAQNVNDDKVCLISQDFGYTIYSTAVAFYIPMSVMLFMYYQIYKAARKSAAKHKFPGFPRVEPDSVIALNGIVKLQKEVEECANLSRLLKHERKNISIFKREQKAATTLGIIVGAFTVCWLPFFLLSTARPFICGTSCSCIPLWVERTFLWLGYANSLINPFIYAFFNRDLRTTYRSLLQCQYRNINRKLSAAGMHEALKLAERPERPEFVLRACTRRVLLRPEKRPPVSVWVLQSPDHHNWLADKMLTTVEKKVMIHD

[5] = target: T2, 5-hydroxytryptamine receptor 1A (Homo sapiens, UniProt P08908); experiment: Inhibition of 5HT1A receptor
T2 sequence (P08908 whole entry): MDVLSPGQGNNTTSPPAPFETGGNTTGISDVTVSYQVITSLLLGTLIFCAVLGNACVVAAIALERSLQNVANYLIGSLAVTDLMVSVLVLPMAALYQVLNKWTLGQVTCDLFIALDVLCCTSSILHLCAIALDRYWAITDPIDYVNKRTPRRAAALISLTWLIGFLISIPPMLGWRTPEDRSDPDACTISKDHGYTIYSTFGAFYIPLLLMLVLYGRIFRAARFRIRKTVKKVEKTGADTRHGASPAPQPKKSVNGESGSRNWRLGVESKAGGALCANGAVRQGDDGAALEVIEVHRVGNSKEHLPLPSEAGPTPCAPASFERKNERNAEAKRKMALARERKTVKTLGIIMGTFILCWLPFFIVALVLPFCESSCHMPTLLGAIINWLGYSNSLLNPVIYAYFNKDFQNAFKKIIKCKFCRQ

[6] = target: Sodium-dependent serotonin transporter (Homo sapiens, UniProt P31645); experiment: Displacement of [3H]imipramine from human SERT expressed in HEK293 cells after 30 mins by rapid filtration assay; format: cell-based
Sodium-dependent serotonin transporter, sequence (P31645 whole entry): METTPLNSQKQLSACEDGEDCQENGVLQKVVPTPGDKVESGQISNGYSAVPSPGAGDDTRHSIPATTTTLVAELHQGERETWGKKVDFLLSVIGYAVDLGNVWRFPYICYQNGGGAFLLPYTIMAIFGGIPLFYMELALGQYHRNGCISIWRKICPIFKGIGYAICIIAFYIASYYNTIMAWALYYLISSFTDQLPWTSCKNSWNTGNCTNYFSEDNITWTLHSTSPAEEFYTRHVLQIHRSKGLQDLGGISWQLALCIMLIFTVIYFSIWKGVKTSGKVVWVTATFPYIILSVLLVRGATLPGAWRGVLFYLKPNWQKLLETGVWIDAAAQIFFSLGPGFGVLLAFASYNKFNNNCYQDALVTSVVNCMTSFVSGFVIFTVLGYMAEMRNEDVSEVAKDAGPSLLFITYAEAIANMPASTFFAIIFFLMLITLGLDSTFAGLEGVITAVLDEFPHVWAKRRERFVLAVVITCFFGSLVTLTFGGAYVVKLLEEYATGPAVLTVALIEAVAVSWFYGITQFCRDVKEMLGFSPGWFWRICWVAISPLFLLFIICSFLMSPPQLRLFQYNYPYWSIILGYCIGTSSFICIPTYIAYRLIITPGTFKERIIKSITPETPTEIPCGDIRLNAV
How it was run: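 Frozen membranes were from HEK293 cells expressing human SERT, with 4 nM [3H]imipramine in 50 mM Tris–HCl pH 7.4, 120 mM NaCl and 5 mM KCl. Unlabelled imipramine defined nonspecific binding. Incubation ran 30 min at 27 °C, terminated by rapid filtration through 0.5% PEI-presoaked glass-fibre filters.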

[7] = target: T3, 5-hydroxytryptamine receptor 2C (Homo sapiens, UniProt P28335); experiment: Displacement of [3H]mesulergine from human recombinant 5-HT2C receptor expressed in CHO-K1 cells after 60 mins by rapid filtration assay; format: cell-based
T3 sequence (P28335 whole entry): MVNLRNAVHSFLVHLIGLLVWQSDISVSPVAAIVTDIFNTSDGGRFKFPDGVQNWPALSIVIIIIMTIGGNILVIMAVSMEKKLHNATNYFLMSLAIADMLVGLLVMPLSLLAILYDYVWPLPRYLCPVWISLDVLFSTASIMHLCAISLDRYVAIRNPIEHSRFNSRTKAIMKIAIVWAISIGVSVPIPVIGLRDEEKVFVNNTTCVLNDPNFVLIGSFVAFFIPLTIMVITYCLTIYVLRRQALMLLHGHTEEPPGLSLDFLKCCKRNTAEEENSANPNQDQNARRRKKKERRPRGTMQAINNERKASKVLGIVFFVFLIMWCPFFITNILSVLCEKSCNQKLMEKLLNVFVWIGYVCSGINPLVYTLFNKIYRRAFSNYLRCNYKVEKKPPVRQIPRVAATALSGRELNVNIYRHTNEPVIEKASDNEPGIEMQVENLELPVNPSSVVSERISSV
How it was run: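 Frozen membranes were from CHO-K1 cells stably expressing human recombinant 5-HT2C, with 1.4 nM [3H]mesulergine. Buffer was 50 mM Tris–HCl pH 7.4, 4 mM CaCl2 and 0.1% ascorbic acid, with methiothepin for nonspecific binding. Incubation ran 60 min at 27 °C, stopped by rapid filtration through 0.5% PEI-presoaked glass-fibre filters.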

[8] = target: 5-hydroxytryptamine receptor 2A (Homo sapiens, UniProt P28223); experiment: Displacement of [3H]ketanserin from human recombinant 5-HT2A receptor expressed in CHO-K1 cells after 60 mins; format: cell-based
5-hydroxytryptamine receptor 2A, sequence (P28223 whole entry): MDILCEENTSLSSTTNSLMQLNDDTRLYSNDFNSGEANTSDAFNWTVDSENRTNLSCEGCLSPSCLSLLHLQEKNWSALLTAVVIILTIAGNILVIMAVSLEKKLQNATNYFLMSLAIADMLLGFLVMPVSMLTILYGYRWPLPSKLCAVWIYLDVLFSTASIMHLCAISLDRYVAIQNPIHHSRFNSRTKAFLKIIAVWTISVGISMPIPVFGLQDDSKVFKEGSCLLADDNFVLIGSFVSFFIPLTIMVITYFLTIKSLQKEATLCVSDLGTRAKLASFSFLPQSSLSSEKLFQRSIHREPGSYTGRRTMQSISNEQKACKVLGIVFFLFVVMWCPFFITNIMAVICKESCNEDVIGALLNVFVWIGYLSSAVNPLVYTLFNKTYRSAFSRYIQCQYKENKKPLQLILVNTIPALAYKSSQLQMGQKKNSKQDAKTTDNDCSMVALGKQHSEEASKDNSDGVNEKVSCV
How it was run: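 Membranes were from CHO-K1 cells stably expressing 5-HT2A. Radioligand was at 1 nM, with mianserin defining nonspecific binding. Incubation ran 60 min at 27 °C in 50 mM Tris–HCl pH 7.4 with 4 mM CaCl2 and 0.1% ascorbic acid. Harvesting was by filtration through glass-fibre filters presoaked in 0.5% PEI.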

Mus musculus [9] = experiment: Antidepressant activity in mouse assessed as decrease in duration of immobility at 100 mg/kg, po during final 5 mins of the 6 mins session by forced swimming test; format: functional; design: scale not given: the % may be the effect or the level left; how it was run: as §1
[10] = Cmax in rat at 5 mg/kg, po; format: ADME, organism-based; design: dose 5 mg/kg, route oral; conditions: in vivo
How it was run: (§2)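 Rats dosed once with the HCl salt, either i.v. at 1 mg/kg (n = 2 or 3) or orally at 5 mg/kg (n = 3). Plasma and brain levels were followed to derive Cmax, Clast, Tmax, t1/2, AUC, dose-normalised AUC, oral bioavailability (F) and the brain/plasma ratio.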

[11] = Oral bioavailability in rat at 5 mg/kg; format: ADME, organism-based; conditions: in vivo; how it was run: as §2
Rattus norvegicus [12] = experiment: Dose normalized AUC (0 to infinity) in rat at 1 mg/kg, iv; format: ADME, organism-based; design: dose 1 mg/kg, route intravenous; conditions: in vivo; how it was run: as §2
[13] = AUC (0 to infinity) in rat at 5 mg/kg, po; format: ADME, organism-based; design: time infinity, dose 5 mg/kg, route oral; conditions: plasma; how it was run: as §2
Rattus norvegicus [14] = experiment: Dose normalized AUCirlf in rat at 5 mg/kg, po; format: ADME, organism-based; design: dose 5 mg/kg, route oral; conditions: in vivo; how it was run: as §2
[15] = Ratio of drug level in brain to plasma in rat; format: ADME, cell-free; how it was run: as §2
[16] = AUC in rat plasma; format: ADME, cell-free; how it was run: as §2
[17] = Cmax in rat plasma; format: ADME, organism-based; how it was run: as §2
[18] = Tmax in rat plasma; format: ADME, cell-free; how it was run: as §2
[19] = AUC in rat brain; format: ADME, tissue-based; how it was run: as §2
[20] = Elimination half life in rat at 5 mg/kg, po; format: ADME, organism-based; design: dose 5 mg/kg, route oral; conditions: in vivo, read-out: beta t1/2 (converted); how it was run: as §2
Brain = experiment: Clast in rat brain; format: ADME, tissue-based; conditions: in vivo; how it was run: as §2
[21] = Half life in rat brain; format: ADME, tissue-based; how it was run: as §2
Rattus norvegicus [22] = experiment: Clast in rat at 1 mg/kg, iv; format: ADME, organism-based; design: dose 1 mg/kg, route intravenous; conditions: in vivo; how it was run: as §2
Plasma = experiment: Clast in rat plasma; format: ADME, cell-free; how it was run: as §2
[23] = Half life in rat at 1 mg/kg, iv; format: ADME, organism-based; design: dose 1 mg/kg, route intravenous; conditions: in vivo; how it was run: as §2
[24] = Cmax in rat at 1 mg/kg, iv; format: ADME, organism-based; design: dose 1 mg/kg, route intravenous; conditions: in vivo; how it was run: as §2
Rattus norvegicus [25] = experiment: Clast in rat at 5 mg/kg, po; format: ADME, organism-based; design: dose 5 mg/kg, route oral; conditions: in vivo; how it was run: as §2
[26] = Tmax in rat at 5 mg/kg, po; format: ADME, organism-based; design: dose 5 mg/kg, route oral; conditions: in vivo; how it was run: as §2
[27] = AUC (0 to infinity) in rat at 1 mg/kg, iv; format: ADME, organism-based, Plasma; design: time infinity, dose 1 mg/kg, route intravenous; conditions: plasma; how it was run: as §2
[28] = Tmax in rat brain; format: ADME, tissue-based; how it was run: as §2
[29] = Half life in rat plasma; format: ADME, cell-free; how it was run: as §2
[30] = Cmax in rat brain; format: ADME, organism-based; how it was run: as §2

IC50 (D(3) dopamine receptor): 1070 nM
IC50 (D(2) dopamine receptor): 3740 nM
IC50 [1]: 1900 nM
IC50 (D(4) dopamine receptor): 645 nM
IC50 [4]: 408 nM
IC50 [5]: 94 nM
SMILES: CCCn1c(-c2ccccc2)cc(C(=O)NCCCN2CCN(c3cccc(Cl)c3Cl)CC2)c1C
Activity (Mus musculus [2]): 80%
Activity (Mus musculus [3]): <50%

IC50 (D(3) dopamine receptor): 334 nM
IC50 (D(2) dopamine receptor): 1070 nM
IC50 [1]: 1410 nM
IC50 [6]: 137 nM
IC50 (D(4) dopamine receptor): 1840 nM
IC50 [4]: 456 nM
IC50 [5]: 117 nM
SMILES: Cc1[nH]c(-c2ccccc2)cc1C(=O)NCCCN1CCN(c2cccc(Cl)c2Cl)CC1
Activity (Mus musculus [3]): <50%

IC50 [7]: 156 nM
IC50 [8]: 175 nM
IC50 [6]: 57 nM
SMILES: Cc1c(C(=O)NCCN2CCN(c3cccc(Cl)c3Cl)CC2)cc(-c2ccccc2)n1C

Cmax [10]: 118 ng/mL
bioavailability [11]: 24.8%
AUC/dose (Rattus norvegicus [12]): 18.703 µg·min/mL
AUC(0-inf) [13]: 386 ng·h/mL
AUC/dose (Rattus norvegicus [14]): 4.63 µg·min/mL
Kp [15]: 34.5
AUC [16]: 240 ng·h/mL
Cmax [17]: 70 ng/mL
Tmax [18]: 1 h
AUC [19]: 82.7 ng·h/mL
half-life [20]: 3.14 h
Clast (Brain): 20 ng/mL
half-life [21]: 4.28 h
Clast (Rattus norvegicus [22]): 8 ng/mL
Clast (Plasma): 40 ng/mL
half-life [23]: 2.82 h
Cmax [24]: 454 ng/mL
Clast (Rattus norvegicus [25]): 1 ng/mL
Tmax [26]: 0.75 h
AUC(0-inf) [27]: 312 ng·h/mL
Tmax [28]: 2 h
half-life [29]: 3.71 h
Cmax [30]: 30 ng/mL
SMILES: Cc1c(C(=O)NCCCN2CCN(c3cccc(Cl)c3Cl)CC2)cc(-c2ccccc2)n1C.Cl

IC50 [7]: 225 nM
IC50 [8]: 129 nM
IC50 [6]: 76 nM
SMILES: CCCn1c(-c2ccccc2)cc(C(=O)NCCCN2CCN(c3cccc(C)c3C)CC2)c1C

Continued, molecule first:

SMILES: Cc1c(C(=O)NCCCN2CCN(c3cccc(Cl)c3)CC2)cc(-c2ccccc2)n1Cc1ccccc1
IC50 [7]: 1440 nM
IC50 [8]: 179 nM
IC50 [6]: 235 nM

SMILES: Cc1c(C(=O)NCCCN2CCN(c3cccc(Cl)c3)CC2)cc(-c2ccccc2)n1CC(C)C
IC50 [7]: 1600 nM
IC50 [8]: 333 nM
IC50 [6]: 110 nM

SMILES: CCn1c(-c2ccccc2)cc(C(=O)NCCCN2CCN(c3cccc(Cl)c3Cl)CC2)c1C
Activity (Mus musculus [9]): <25%
Activity (Mus musculus [2]): inactive

SMILES: Cc1c(C(=O)NCCCN2CCN(c3cccc(Cl)c3)CC2)cc(-c2ccccc2)n1C
Activity (Mus musculus [9]): inactive
